Measurements published in the EternaBench riboswitch data.

Test system: MS2 coat protein
Experiment: apparent Kd, MS2 coat protein; higher = weaker binding; RNA-MaP array; FMN 200 µM where present
How it was run: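 Designs on Illumina sequencing-chip clusters, transcribed by stalled E. coli RNA polymerase, were exposed to SNAP-549-labelled MS2 coat protein in doubling steps from 0.7 or 1.5 nM up to 3 µM, without and then with constant ligand. The buffer held 100 mM Tris-HCl pH 7.5, 80 mM KCl, 4 mM MgCl2, BSA, DTT, yeast tRNA and Tween-20. Apparent Kd values are medians of filtered per-cluster binding-curve fits to green signal normalised to red-channel RNA signal and control-cluster median Fmax.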

[1] = designed as: OFF switch for flavin mononucleotide, no ligand
[2] = ligand present: flavin mononucleotide, designed as: OFF switch for flavin mononucleotide
[3] = designed as: ON switch for flavin mononucleotide, no ligand
[4] = ligand present: flavin mononucleotide, designed as: ON switch for flavin mononucleotide

Row | Sequence | apparent Kd [1] | apparent Kd [2] | apparent Kd [3] | apparent Kd [4]
1 | GUCAGCUCGUGAGGAUAUACAACACUGCUUCGGCAGUGUAUUGAGAUCACAUGAGGAUCACCCAUGUAGAAGGCACGAGCUGAU | 12.9 nM | 225 nM | – | –
2 | GCGCUAAAACAGAAGGCCAAAUACAUGAGGAUCACCCAUGUCGAAUCAUGGAGGAUAUGUUAUUAAUUACUCGCAGAUGAGCGC | – | – | 104 nM | 11.8 nM
3 | AUGUCGCACCAGAAGGGUCAACCAAUAAAUUAGACAGGAUAUGGGCGAUAAGUAUGUCGCGACAUGAGGAUCACCCAUGUCCGG | – | – | 11.6 nM | 5.95 nM
4 | CUUUCGUGAGGAUAUCAGUAGUAAAUAAAUAAAAUUACUACUGAGAAGGCACAUGAGGAUCACCCAUGUUCCUU | 11.8 nM | 18.5 nM | – | –
5 | UUCGUGCAGCUUUGCUGUACGCGUACAUGAGGAUCACCCAUGUAGGAUAUGGUAGGCUUUGUUUACUAGAAGGAUAGUGUGAUC | 140 nM | 45.8 nM | – | –
6 | GGUUGGCGAGGAUAUACAUGAGGAUCACCCAUGUGGUCCUGUGGCAAAAAAAACCUUUGUAGAAGGCGCGGGUC | 354 nM | 285 nM | – | –
7 | CCCACGUGUGCAGGAUAUCCCACGAGCACAACAUGAGGAUCACCCAUGUACCUGAGUCUCGGAACGGAGAAGGGUACAUGUUAU | – | – | 72.4 nM | 69.1 nM
8 | GAUUACAUCACAGGAUAUAGAAUAAAACAGAUUUUAGAAGGGUGAGCCUCGUCGACCGCGACAUGAGGAUCACCCAUGUUGUGU | – | – | 18.4 nM | 35.7 nM
9 | GGCGAACAGGCUAACAUGAGGAUCACCCAUGUGGACUCAUGCGAGGAUAUCGGGAAGGAGGAUUCCGAGAAGGUGCGGUGAGCC | – | – | 788 nM | 304 nM
10 | UCAUAAAUUCGAGGAUAUCGGUGAUAAAGAAGACGAGAAGGCGAUUAGAGAGAGAUGGUUAUAGACAUGAGGAUCACCCAUGUU | – | – | 33.9 nM | 24.1 nM
11 | GAGCGGCGUACAGGAUAUCCUACAUGAGGAUCACCCAUGUCACAUUUACACGAGAACGUGUACGAGGAGAAGGGUGGGUUCGUG | – | – | 287 nM | 588 nM
12 | UGUGUUUUUGUGAGGAUAUACUGUUUGUUUUGUUUGUAGAAGGUACAUGAGGAUCACCCAUGUUGUGUUUGGUU | 37.5 nM | 29.2 nM | – | –
13 | CAGCUGAAUGUGAGGAUAUUACGAGCUGCGGCUCGUGAGAAGGCACAUGAGGAUCACCCAUGUCUCAACAGCUG | 37.2 nM | 741 nM | – | –
14 | GUGACGAAUGUAGGAUAUGCUGACCAAUGGUCAGCAGAAGGACAUGAGGAUCACCCAUGUCAUCCUUAUAAUGAAUAACGUCAC | 13.5 nM | 18.6 nM | – | –
15 | UACAUUAACAUGAGGAUCACCCAUGUUGGCCAGUCUCACACCAGAAGGCACGUAGAGCACAACAGUGAGGAUAUGGGUGACAUA | – | – | 218 nM | 98.7 nM
16 | AGUGUGUGGCAGGAUAUUCUGUUGGUUCGGGCAGAAGAAGGGUCUACAUGAGGAUCACCCAUGUAAGCGGUUGA | 205 nM | 486 nM | – | –
17 | GUCAGCUCGUGAGGAUAUAAAACACUGCUUCGGCAGUGUAUUAAGAUCACAUGAGGAUCACCCAUGUAGAAGGCACGAGCUGAU | 5.05 nM | 6.38 nM | – | –
18 | AAUAAACAUGAGGAUCACCCAUGUCAGGAUAUGCGUCUAUCCUUAUACCAUAGAUACGGCAGAAGGGACUAAUA | 24.9 nM | 31 nM | – | –
19 | AUGUCUCUAGGAUAUUAGCGGAUCUACAUGAGGAUCACCCAUGUCGUGUCGCAGAUGUGCUGAGAAGGAGAGCACA | 15.2 nM | 19 nM | – | –
20 | GCCAGGCAUGUAGGAUAUCCAUUGCGUCGCGUUGGAGAAGGGCAGCACACAUGAGGAUCACCCAUGUGGUCUCCCAUGAUGUGU | 209 nM | 223 nM | – | –
21 | GUAUGGAGUACAGGAUAUGUUAGUUUUAAGUGUAUUGGUUAUUACUUAAUUACAGAAGGGUAUUACAUGAGGAUCACCCAUGUA | – | – | 13.6 nM | 10.6 nM
22 | UUUUAACAUGAGGAUCACCCAUGUGAGGAUAUCGAAAUUUAUAUUAAUAUUUAUAUAACGAGAAGGCACAUUUU | 68.4 nM | 90.1 nM | – | –
23 | UAUAAGUCUCAUGUAACAUGAGGAUCACCCAUGUCAUAUUGUAGAAGGAUGAUAAUAUGUAUAUCAUAGGAUAUACUAUAUGUU | 20.9 nM | 19.6 nM | – | –
24 | UUUUAACAUGAGGAUCACCCAUGUGAGGAUAUCGAAAUUUAUAUUAAUAUUUUUAAUACGAGAAGGCACAUUUU | 47.2 nM | 73.6 nM | – | –
25 | AAAAAACAUGAGGAUCACCCAUGUGAGGAUAUCCAAAAGUCAAAGAAAAAGACGAAAAGGAGAAGGCACAAAAA | 72.8 nM | 84.8 nM | – | –
26 | CUAGACUUAUCAGGAUAUCAUCGCGUGGAUUAACCCUGUGAUUACAUGAGGAUCACCCAUGUGCUUGAGAAGGGAUUACUAUUU | 28.8 nM | 114 nM | – | –
27 | AAAAAACAUGAGGAUCACCCAUGUGAGGAUAUGCAAAAAAAAAAAAAAAAAUAAAAAAGCAGAAGGCACAAAAA | 63.4 nM | 86.2 nM | – | –
28 | CAGUAAUUCGAAGGAUAUGGUUACAUGAGGAUCACCCAUGUAUGAUUUGUGAUCUUAAAAUUGAUCCAGAAGGUCGAAUUACUG | 206 nM | 330 nM | – | –

Row | Sequence | apparent Kd [1] | apparent Kd [2] | apparent Kd [3] | apparent Kd [4]
29 | AGUCGGAGCAGAGGAUAUACAUGAGGAUCACCCAUGUAAUAAAUCCAAGCCUGGAAACAGGCAAUGUAGAAGGCUGCUCCGACA | 16.8 nM | 78.8 nM | – | –
30 | GAGAAGUCAGGAUAUGCUGCUCGUCACUUGCGUGAUGAGUAGCAGAAGGGACAUGAGGAUCACCCAUGUAAAGA | 51.2 nM | 64.5 nM | – | –
31 | GACAUGAGGAUCACCCAUGUCCAUGCAAGAGUAGUUGAGACCAGAAGGACCGUGCGGAGCGCAGGGUAGGAUAUGGAGCCCUCA | – | – | 32.4 nM | 9.46 nM
32 | UAGUGGCAAGGAUAUACAGUGGAGAGGAUUGCAAGAGGUGGACAUGAGGAUCACCCAUGUAGAAGGUGCAGAGA | 298 nM | 182 nM | – | –
33 | CGUCCGUGGGUAGUGAUCGUACAUGAGGAUCACCCAUGUGAGAAGGAUAUGCAUGCACGUGGACAGCAGAAGGUCUCACAACAA | 238 nM | 101 nM | – | –
34 | GCGUAAUAGGUGUAGCUAGUCAUUCAAGAAGGGUGGAGAACAUGAGGAUCACCCAUGUGGUUUAUACAGGAUAUUGAUAUACGC | – | – | 258 nM | 51.2 nM
35 | UUCAGCUCGUGAGGAUAUACAUGUGCUGGAAACAGCACUAAAGAUUUCACAUGAGGAUCACCCAUGUAGAAGGCACGAGCUGAG | 16.2 nM | 39.4 nM | – | –
36 | UUACUAUUGGAGAAGGGUCCAUCAUAUAGAAGGACAGGAUAUCCAACAUGAGGAUCACCCAUGUGUCACCCAUAUGAGGAUCAC | 41.4 nM | 82.2 nM | – | –
37 | AAAAUGUCAGGAUAUGCGAAGGCGUCUGACGGACGAGGAUUGCAGAAGGGACAUGAGGAUCACCCAUGUAAAAA | 54.5 nM | 138 nM | – | –
38 | UGGUACAUGGGAGGAUAUGGGUUGAUAACAUGAGGAUCACCCAUGUUAAAUAUGCCUAGUGGCAACUAGAAGGCCCAUGUACCU | – | – | 317 nM | 51 nM
39 | GUAGCAUACCGAGGAUAUCUCAAUAAUAAACAAACAUGAGGAUCACCCAUGUGGCGAAAGCCAAGGGAGAAGGCGGAAUGCUAC | – | – | 43.1 nM | 17.6 nM
40 | UAGAAGUCAGGAUAUCCAGCUCGUCACUUGCGUGAUGAGUUGGAGAAGGGACAUGAGGAUCACCCAUGUAAAGA | 61.9 nM | 57.8 nM | – | –
41 | AGCAAGAGAGGAUAUACAUAGGAAAAAAAAGUCUGAUCCCUACAUGAGGAUCACCCAUGUAGAAGGCUCUGGCA | 69.5 nM | 24.7 nM | – | –
42 | GUGACGAUGUAAGGAUAUGCUGAGGAAUACUCAGCAGAAGGUACAUGAGGAUCACCCAUGUAACGUCACAAUAAUAAUAAUAAU | 13.3 nM | 24.1 nM | – | –
43 | GCGUACAUCGGAGGAUAUCAUGUAAAUACAUGAGGAUCACCCAUGUCGAUGGAGACAUCGGAGAUUGAGAAGGCCGAUGUACCG | – | – | 157 nM | 8.42 nM
44 | UAGCUCUCGGCAGGAUAUCCUGCAUAAUGUCGAGUCCGCGCCCGGACAUGAGGAUCACCCAUGUAGGAGAAGGGCCCACGGGCG | 28 nM | 32.3 nM | – | –
45 | UUGGACGUCGUAGGAUAUGUAGGAUACUCCUACAUGAGGAUCACCCAUGUUGACAUGGAAGAAGGACAGAAGGACGAUGUCCAU | – | – | 753 nM | 50.5 nM
46 | GGAUAGGACAGAGGAUAUACGUGCUAGAGAUACUAGCAAAAUUUCCUCACAUGAGGAUCACCCAUGUAGAAGGCUGUCCUCUCG | 18 nM | 409 nM | – | –
47 | GUGGUUGUCGUAGGAUAUGUAGGAUAUUCCUACAUGAGGAUCACCCAUGUUAGCAUGGAAGAAGGACAGAAGGACGAUGACCAG | – | – | 904 nM | 15.1 nM
48 | UGGUUUAGUGUUAGGAUAUAAUCCGAAGUCAGCGAUUAGAAGGAACAUGAGGAUCACCCAUGUUUUAGAUAACC | 16 nM | 16.9 nM | – | –
49 | AGAAACUACGAGAAGGACAUGUGGUCCUUCCAAAACAUGAGGAUCACCCAUGUAGGAUAUCGUAGUUUCAGGAUCGUGAGAUCA | 11.5 nM | 4.61 nM | – | –
50 | AUUUGAAGGUAGAAGGGUGACAUGAGGAUCACCCAUGUGCGAGCAUCGGACGAAGAUGGCUCGCCACAGGAUAUACCUUCAAAU | – | – | 36.7 nM | 46.3 nM
51 | UUAUUUAGGUAGGAUAUCGAUAUUAUUCCCUAUCGAGAAGGGUCUACAUGAGGAUCACCCAUGUUAGCAUGUUU | 22.3 nM | 22.2 nM | – | –
52 | AACUCACAUGAGGAUCACCCAUGUGAGGAUAUAUUGUUAUGGAUGUUAUUUUGUAGUGGUAGAAGGCGCGUGAU | 15.3 nM | 15.2 nM | – | –
53 | UGUCGGAGCAGAGGAUAUUACAUGAGGAUCACCCAUGUAUGAACCAAUAGCUGGAAACAGCAAUGUAAGAAGGCUGCUCUGACA | 11.5 nM | 150 nM | – | –
54 | GGGCUCGGAGGAUAUACAUGAGGAUCACCCAUGUAGGGCUCGGGUAUUCUCGGGCUCUGUAGAAGGUCGGGCUC | 20.3 nM | 23.3 nM | – | –
55 | GGUGUACAUGAGGAUCACCCAUGUCGUACGACAUGAGGAUAUGUACAGACUUCGGUCUGUACAGAAGGCAUGUGUC | – | – | 249 nM | 26.4 nM
